Screening results as filed in PubChem BioAssay.
A selection: hits, their analogues and other compounds. The true share with any hit is near 5.7%.
T cruzi repl = inhibitors of intracellular T. cruzi growth, primary screen, luminescence, NIH3T3 host cells. T. cruzi beta-gal in NIH3T3, 90 h. 1.4% of 300,000 active. inhibition, % (concentration not given with the values);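 active = mean inhibition across valid replicates above about 55%, limit read from the data; inconclusive = mean below that limit but half or more replicates reach it; inactive = mean below it, under half of replicates reach it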;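 note: signal also drops with host cell toxicity which is not excluded here; higher percent means less beta-gal luminescence so fewer parasites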
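System: NIH/3T3 fibroblasts plus reporter T. cruzi. Medium: DMEM plus 2% FBS. Probe or stimulus: 5000 reporter trypomastigotes per well. Compound: single 50 nL compound addition per well in DMSO. Incubation: co-culture of at least 90 h after 3 h attachment. Detection: GalScreen β-gal luminescence, detergent lysis, 60 min. Evaluation: parasite load inhibition, %.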
Calb FLC = C. albicans growth inhibition with fluconazole, primary screen, CaCi-2 strain, Alamar Blue fluorescence; growth inhibition, % (test concentration not listed); 0.57% of 300,000 active; C. albicans CaCi-2 + fluconazole, 48 h; AID 1979, 2009;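 active = growth inhibition above about 58% in most replicates, limit read from the data, passing the limit was not always enough; inconclusive = exactly half the replicates above a set limit; inactive = most replicates below a set limit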;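 note: all wells also contain fluconazole at 8 µg/ml as a sub-toxic cotreatment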
Beta apoptosis = inhibitors of cytokine-induced beta cell apoptosis, primary screen, luminescence | AID 435005, 2010 | INS-1E cytokine-induced death, ATP luminescence, 48 h; percent of positive-control rescue, neutral wells zero | protection from apoptosis, % (no concentration beside the values) | 0.8% of 300,000 active;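 active = Every replicate reaches about 75%, or at least half do and their mean reaches it too, limit read from the data; inconclusive = At least half of replicates reach the limit but their mean does not; inactive = Under half of replicates reach the limit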;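 note: higher means more ATP so stronger rescue from cytokine killing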
CSC inhib = cancer stem cell viability inhibitors, primary screen, luminescence; 1.1% of 300,000 active; inhibition, % at 7.5 µM; cancer stem cell-like cells viability; in the data active = inhibition above about 75%; inconclusive = no clear call, values can overlap the other calls; tested in HMLE shEcad cells
SKKanGAS inh = S. pyogenes SKKanGAS growth inhibitors in kanamycin, primary screen, streptokinase expression inhibitor project, SKKanGAS strain, BacTiter-Glo luminescence; 6 h; inhibition, % at 7.5 µM; 1.3% of 300,000 active;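 active = mean replicate score, as percent of positive control median, at least 50; inconclusive = mean below 50 but one replicate at or above 50; inactive = mean and every replicate below 50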;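 note: strain carries kanamycin resistance gene driven by streptokinase promoter and grows in 40 µg/ml kanamycin; loss of luminescence reflects streptokinase promoter inhibition or plain growth inhibition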
Mdm2 MdmX PPI = inhibitors of human Mdm2-MdmX association, primary screen, cell-based, luminescence, split luciferase, SaOS-2, uHTS | 3% of 330,000 active | SaOS-2 split-luciferase Mdm2/MdmX complementation | inhibition, % at 8 µM | Protein Mdm4 (Homo sapiens) + E3 ubiquitin-protein ligase Mdm2 (Homo sapiens), …;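 active = inhibition of at least 50% at 8 µM in the primary screen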
Target sequence (O15151 whole entry, looked up): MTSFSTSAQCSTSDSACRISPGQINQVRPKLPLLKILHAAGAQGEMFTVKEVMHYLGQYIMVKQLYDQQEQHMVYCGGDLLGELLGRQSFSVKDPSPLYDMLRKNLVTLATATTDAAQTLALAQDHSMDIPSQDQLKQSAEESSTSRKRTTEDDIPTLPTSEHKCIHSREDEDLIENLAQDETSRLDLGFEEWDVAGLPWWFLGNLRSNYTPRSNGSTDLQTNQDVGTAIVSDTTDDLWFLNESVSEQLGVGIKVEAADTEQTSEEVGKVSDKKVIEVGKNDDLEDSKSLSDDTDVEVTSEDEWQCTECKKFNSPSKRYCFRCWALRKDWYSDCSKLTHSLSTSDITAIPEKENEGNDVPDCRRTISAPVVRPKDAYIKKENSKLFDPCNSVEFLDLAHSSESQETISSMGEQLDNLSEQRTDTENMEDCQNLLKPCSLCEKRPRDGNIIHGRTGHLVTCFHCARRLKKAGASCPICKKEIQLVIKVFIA
Target sequence (Q00987 whole entry, looked up): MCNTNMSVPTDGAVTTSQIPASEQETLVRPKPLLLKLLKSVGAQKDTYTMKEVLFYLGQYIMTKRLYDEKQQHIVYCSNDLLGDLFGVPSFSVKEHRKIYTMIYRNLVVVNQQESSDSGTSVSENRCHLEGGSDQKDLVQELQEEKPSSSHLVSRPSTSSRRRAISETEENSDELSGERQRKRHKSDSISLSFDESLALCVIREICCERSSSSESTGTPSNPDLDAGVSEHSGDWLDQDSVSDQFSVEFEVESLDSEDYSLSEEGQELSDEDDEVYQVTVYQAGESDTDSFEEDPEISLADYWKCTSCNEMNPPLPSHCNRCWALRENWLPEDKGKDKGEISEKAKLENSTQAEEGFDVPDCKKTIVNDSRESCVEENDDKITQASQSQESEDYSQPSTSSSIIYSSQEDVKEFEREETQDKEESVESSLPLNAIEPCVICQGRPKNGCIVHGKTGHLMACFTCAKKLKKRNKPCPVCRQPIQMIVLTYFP
Mdm2-MdmX conf = Mdm2-MdmX complex disruptors, retested hits, confirmation, luminescence, single concentration; Mdm2-MdmX binding, luminescent assay; inhibition, % at 8 µM; shares compounds with Mdm2 MdmX PPI; 55% of 10,000 active; in the data active = inhibition above about 40%
Full FLuc ctr = full-length luciferase signal inhibition, confirmation, counter-screen for Mdm2/MdmX interaction inhibitor project, cell-based, single concentration, SaOS-2 | AID 504607, 2011 | shares compounds with Mdm2 MdmX PPI | 77% of 6,200 active | inhibition, % at 8 µM | SaOS-2 full-length luciferase counterscreen, luminescence;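 active = mean inhibition at 8 µM reaching about 37%, which flags the compound as non-specific, limit read from the data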;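 note: p53-null SaOS-2 cells with luciferase driven by a doxycycline-inducible promoter; compound on cells about two nights before reading with doxycycline added after day one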
Large screens that a line does not name were inactive (follow-up assays come after a bar, where shown).

Cc1ccc(Nc2nc(NCc3ccco3)c3ccccc3n2)cc1	T cruzi repl 66, Calb FLC 92, Beta apoptosis 76, Mdm2 MdmX PPI 70 | Mdm2-MdmX conf inactive
O=C(COc1ccc(C(=O)c2ccccc2)cc1)NCc1ccc(F)cc1	Mdm2 MdmX PPI 63.2 | Mdm2-MdmX conf 67.0 | Full FLuc ctr 76.2
O=S(=O)(Nc1cccc(C(F)(F)F)c1)c1cccnc1	none
Cn1ncc(N=Cc2c(O)ccc3ccccc23)c1C(=O)Nc1cccc(Cl)c1	Mdm2 MdmX PPI 61.2 | Mdm2-MdmX conf inactive
O=C1NC[C@@H](c2ccccc2)OC(=O)[C@H](Cc2ccc(F)cc2)C/C=C\C[C@H]1CC(=O)N(CCO)Cc1ccccc1	none (no result: T cruzi repl, Calb FLC, CSC inhib, SKKanGAS inh)
Nc1nonc1-c1nc2ccccc2n1CC(=O)Nc1ccccc1	Mdm2 MdmX PPI 78.4 | Mdm2-MdmX conf 69.0 | Full FLuc ctr inactive
CCC(C)(C)c1ccc(OCCCC[n+]2ccc(C)cc2)c(C(C)(C)CC)c1	Calb FLC 94.4, Beta apoptosis 115.0, CSC inhib 105.7, Mdm2 MdmX PPI 98.5 | Mdm2-MdmX conf 97.2 | Full FLuc ctr 53.4
Cc1ccc(C)c(NC(=O)CSc2nnc(NC(=O)C3CC3)s2)c1	none
COc1ccccc1CC(=O)OC(C)C(=O)Nc1ccc(S(=O)(=O)N2CCCCC2)cc1 (stereo not drawn)	none (no result: T cruzi repl, Calb FLC, CSC inhib, SKKanGAS inh)
CCN(c1ccccc1)S(=O)(=O)c1cc(NC(=O)CN2CCN(C)CC2)ccc1Cl	none (no result: T cruzi repl, Calb FLC, SKKanGAS inh)
NC(=O)CSc1nc(C23CC4CC(CC(C4)C2)C3)nc2ccccc12	Mdm2 MdmX PPI 59.8 | Mdm2-MdmX conf inactive | Full FLuc ctr 44.8
Cc1cc(C)cc(OCC(=O)OCc2cc([N+](=O)[O-])cc3c2OCOC3)c1	none (no result: T cruzi repl, Calb FLC, CSC inhib, SKKanGAS inh)
CN1CCN(C(=O)c2cnn(-c3ccccc3)c2NC(=O)c2ccc(Br)cc2)CC1	none
COc1ccc(/C=C2\SC(=S)N(CCCC(=O)Nc3ccccn3)C2=O)cc1OC	Mdm2 MdmX PPI 62.9 | Mdm2-MdmX conf 51.8 | Full FLuc ctr 75.9
OC(CNCCc1ccccc1)COc1ccc(OCC(O)CNCCc2ccccc2)cc1 (stereo not drawn)	Mdm2 MdmX PPI 99 | Mdm2-MdmX conf 76 | Full FLuc ctr 47
COCCn1c(C)cc(C2=NNC(=Nc3ccc(Cl)cc3Cl)SC2)c1C	none
O=C(Cn1ncc(N2CCOCC2)c(Cl)c1=O)c1ccc(Cl)cc1	none
COC(=O)[C@@]12CCCCN1[C@H](c1ccc(-c3cccc(Cl)c3)c(OC)c1)[C@@H]1C(=O)N(C)C(=O)[C@@H]12	T cruzi repl 56, Mdm2 MdmX PPI 73 | Mdm2-MdmX conf inactive
O=C(c1cc2cc(Br)ccc2o1)N1CCN(c2ccccc2)CC1	none
CC(C)Nc1nnc(SCC(=O)Nc2sccc2C#N)s1	none (no result: T cruzi repl, Calb FLC, SKKanGAS inh)
CCN(CC)CCCNC(=O)c1cc(-c2ccccc2)c(N2CCCCC2)s1	CSC inhib 83, Mdm2 MdmX PPI 76 | Mdm2-MdmX conf 54 | Full FLuc ctr 66
Cc1ccc(C)c(S(=O)(=O)N2CCN(C(=O)C3CCN(C(=O)c4ccc(F)cc4)CC3)CC2)c1	none
CN1CCC(N(C)S(=O)(=O)c2ccc(NC(=O)c3ccc(S(=O)(=O)N(C)C)cc3)cc2)CC1	none (no result: T cruzi repl, Calb FLC, SKKanGAS inh)
CC(C)(C)c1ccc(O)c(/C=N\O)c1	none
CN1CCN(c2ccccc2NC(=S)NC(=O)c2cc3ccccc3o2)CC1	Mdm2 MdmX PPI 92 | Mdm2-MdmX conf inactive
COc1cccc(C(=O)Nc2ccc3nc(N4CCN(c5ncccn5)CC4)cc(C)c3c2)c1OC	Mdm2 MdmX PPI 98 (no result: T cruzi repl, Calb FLC, SKKanGAS inh) | Mdm2-MdmX conf 88 | Full FLuc ctr inactive
NC(=O)C1CCN(C(=O)N2c3ccccc3Sc3ccccc32)CC1	none
O=C(CSc1ccc2c(c1)OCCO2)Nc1ccc(Br)cn1	Mdm2 MdmX PPI 64 (no result: CSC inhib) | Mdm2-MdmX conf inactive
N=c1n(CCN2CCCCC2)c2ccccc2n1CC(O)COc1ccccc1 (stereo not drawn)	Mdm2 MdmX PPI 61 | Mdm2-MdmX conf inactive | Full FLuc ctr 81
